Results reported in ChEMBL document CHEMBL1139369, “Discovery and structure-activity relationship of P1-P3 ketoamide derived macrocyclic inhibitors of hepatitis C virus NS3 protease” (J Med Chem, 2009).
Active and inactive are the calls of the source. No cut-off for these calls is given here.

Tests used:
[1] = Binding affinity to HCV NS3 protease; parameters: species or system Hepacivirus hominis
Hepatitis C virus = assay: Antiviral activity against HCV by genotype 1 replicon based cellular assay; format: functional, Hepacivirus hominis
[2] = (§1) AUC (0 to 6 hrs) in rat at 10 mg/kg, po; format: ADME, organism-based, Plasma; parameters: time < 6 hr, dose 10 mg/kg, route oral; details: plasma
Method in brief: (§2)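 Rapid rat assay: oral dosing at 10 mg/kg in 0.4% HPMC. Blood drawn periodically and pooled; plasma AUC calculated over 0–6 h.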

[3] = Ratio of Ki for human neutrophil elastase to Ki for HCV NS3 protease
Method in brief: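 Selectivity index: Ki* against human neutrophil elastase divided by Ki* against HCV NS3 protease, both from enzyme binding measurements.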

[4] = AUC (0 to 6 hrs) in rat at 5 mg/kg, po; format: ADME, organism-based; parameters: time < 6 hr, dose 5 mg/kg, route oral; details: plasma
Method in brief: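 Rapid rat plasma-level assay with oral dosing at 5 mg/kg in 0.4% HPMC; plasma exposure expressed as AUC.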

Rattus norvegicus = assay: as §1; format: ADME, organism-based, Plasma; parameters: time < 6 hr, dose 10 mg/kg, route oral; details: in vivo, 6 h; method in brief: as §2

Row | Structure (SMILES) | Ki [1] | EC90 (Hepatitis C virus) | AUC(0-t) at 6 h [2] | other results
1 | C=CCCCC[C@H](NC(=O)[C@@H]1[C@H]2[C@@H](CN1C(=O)[C@H](CCCCC=C)NC(=O)OC(C)(C)C)C2(C)C)C(=O)C(N)=O | 250 nM | – | – | –
2 | C=CCNC(=O)C(=O)[C@@H]1CCCCCCCCC[C@H](NC(=O)N[C@H](CN(C)S(=O)(=O)c2ccccn2)C(C)(C)C)C(=O)N2CC3C([C@H]2C(=O)N1)C3(C)C (single isomer, unassigned) | 7 nM | 90 nM | 0.84 µM·h | –
3 | C=CCNC(=O)C(=O)[C@@H]1CCCCCCCCC[C@H](NC(=O)N[C@H](CN(C)S(C)(=O)=O)C(C)(C)C)C(=O)N2C[C@@H]3[C@H]([C@H]2C(=O)N1)C3(C)C | 3 nM | 55 nM | 0.36 µM·h | –
4 | CCNC(=O)C(=O)[C@@H]1CCCCCCCCC[C@H](NC(=O)N[C@H](CN(C)S(=O)(=O)c2cccs2)C(C)(C)C)C(=O)N2CC3C([C@H]2C(=O)N1)C3(C)C (single isomer, unassigned) | 10 nM | – | – | –
5 | CN(C)C(=O)[C@@H](NC(=O)CNC(=O)C(=O)[C@@H]1CCCCCCCCCC[C@H](NC(=O)NC(C)(C)C)C(=O)N2C[C@@H]3[C@H]([C@H]2C(=O)N1)C3(C)C)c1ccccc1 | 6 nM | 1000 nM | – | Ratio Ki [3]: 980
6 | C=CCNC(=O)C(=O)[C@@H]1CCCCCCCCC[C@H](NC(=O)N[C@H](CN2C(=O)CN(C)CC2=O)C(C)(C)C)C(=O)N2CC3C([C@H]2C(=O)N1)C3(C)C (single isomer, unassigned) | 4 nM | 30 nM | 0.28 µM·h | –
7 | CCCNC(=O)C(=O)[C@@H]1CCCCCCCCC[C@H](NC(=O)N[C@H](CN(C)S(=O)(=O)c2cccs2)C(C)(C)C)C(=O)N2CC3C([C@H]2C(=O)N1)C3(C)C (single isomer, unassigned) | 14 nM | – | – | –
8 | C=CCNC(=O)C(=O)[C@@H]1CCCCCCCCC[C@H](NC(=O)N[C@H](CN2C(=O)CC(C)(C)CC2=O)C(C)(C)C)C(=O)N2CC3C([C@H]2C(=O)N1)C3(C)C (single isomer, unassigned) | 2 nM | 20 nM | 1.1 µM·h | –
9 | C=CCNC(=O)C(=O)[C@@H]1CCCCCCCCC[C@H](NC(=O)N[C@H](CN(C)S(=O)(=O)N(C)C)C(C)(C)C)C(=O)N2C[C@@H]3[C@H]([C@H]2C(=O)N1)C3(C)C | 13 nM | 60 nM | – | AUC(0-t) at 6 h [4]: 1.04 µM·h
10 | CC(C)(C)NC(=O)C(=O)[C@@H]1CCCCCCCCCC[C@H](NC(=O)OC(C)(C)C)C(=O)N2CC3C([C@H]2C(=O)N1)C3(C)C (single isomer, unassigned) | 6000 nM | – | – | Activity (Hepatitis C virus; Hepacivirus hominis): inactive
11 | C=CCNC(=O)C(=O)[C@@H]1CCCCCCCCC[C@H](NC(=O)N[C@H](CN2CCC(C)(C)CC2=O)C(C)(C)C)C(=O)N2C[C@@H]3[C@H]([C@H]2C(=O)N1)C3(C)C | 2 nM | 20 nM | 1.5 µM·h | –
12 | C=CCNC(=O)C(=O)[C@@H]1CCCCCCCCC[C@H](NC(=O)N[C@H](CN2Cc3sccc3S2(=O)=O)C(C)(C)C)C(=O)N2C[C@@H]3[C@H]([C@H]2C(=O)N1)C3(C)C | 7 nM | 150 nM | 0.84 µM·h | –
13 | C=CCNC(=O)C(=O)[C@@H]1CCCCCCCCC[C@H](NC(=O)N[C@H](CN2C(=O)c3ccccc3C2=O)C(C)(C)C)C(=O)N2CC3C([C@H]2C(=O)N1)C3(C)C (single isomer, unassigned) | 16 nM | 100 nM | 1.2 µM·h | –
14 | CN(C)C(=O)[C@@H](NC(=O)CNC(=O)C(=O)[C@@H]1CCCC/C=C/CCCC[C@H](NC(=O)OC(C)(C)C)C(=O)N2CC3C([C@H]2C(=O)N1)C3(C)C)c1ccccc1 (single isomer, unassigned) | 5 nM | 300 nM | – | Ratio Ki [3]: 1400
15 | CN(C)C(=O)[C@@H](NC(=O)CNC(=O)C(=O)[C@@H]1CCCCCCCCCC[C@H](NC(=O)OC(C)(C)C)C(=O)N2CC3C([C@H]2C(=O)N1)C3(C)C)c1ccccc1 (single isomer, unassigned) | 6 nM | 600 nM | – | Ratio Ki [3]: 780
16 | C=CCNC(=O)C(=O)[C@@H]1CCCCCCCCC[C@H](NC(=O)N[C@H](CN2C(=O)C3CCC(C3)C2=O)C(C)(C)C)C(=O)N2CC3C([C@H]2C(=O)N1)C3(C)C (single isomer, unassigned) | 3 nM | 15 nM | 0.31 µM·h | –
17 | C=CCNC(=O)C(=O)[C@@H]1CCCCCCCCC[C@H](NC(=O)N[C@H](CN(C)S(=O)(=O)c2cccs2)C(C)(C)C)C(=O)N2CC3C([C@H]2C(=O)N1)C3(C)C (single isomer, unassigned) | 5 nM | – | 1.26 µM·h | –
18 | CC(C)(C)NC(=O)N[C@H](C(=O)N1CC2C([C@H]1C(=O)NC(CC1CCC1)C(=O)C(N)=O)C2(C)C)C(C)(C)C (single isomer, unassigned) [BOCEPREVIR] | 14 nM | 350 nM | – | Ratio Ki [3]: 2200
19 | CC(C)(C)OC(=O)N[C@H]1CCCCCCCCCC[C@@H](C(=O)C(=O)NCC(=O)NCc2ccccc2)NC(=O)[C@@H]2[C@H]3[C@@H](CN2C1=O)C3(C)C | 89 nM | 2000 nM | – | –
20 | CN(C[C@@H](NC(=O)N[C@H]1CCCCCCCCC[C@@H](C(=O)C(=O)NCC2CC2)NC(=O)[C@@H]2C3C(CN2C1=O)C3(C)C)C(C)(C)C)S(=O)(=O)c1cccs1 (single isomer, unassigned) | 21 nM | – | 0.4 µM·h | –

Second part, led by results:

Row | Ki [1] | EC90 (Hepatitis C virus) | AUC(0-t) at 6 h [2] | Structure (SMILES) | other results
21 | 11 nM | 100 nM | – | CC(C)[C@H](NC(=O)N[C@H]1CCCCCCCCC[C@@H](C(=O)C(N)=O)NC(=O)[C@@H]2C3C(CN2C1=O)C3(C)C)C(=O)C1CC1 (single isomer, unassigned) | –
22 | 2 nM | 70 nM | – | CN(C[C@@H](NC(=O)N[C@H]1CCCCCCCCC[C@@H](C(=O)C(N)=O)NC(=O)[C@@H]2[C@H]3[C@@H](CN2C1=O)C3(C)C)C(C)(C)C)S(=O)(=O)c1cccs1 | –
23 | 59 nM | 1000 nM | – | CC(C)(C)NC(=O)N[C@H]1CCCCCCCCCC[C@@H](C(=O)C(N)=O)NC(=O)[C@H]2[C@H]3[C@@H](CN2C1=O)C3(C)C | –
24 | 37 nM | 400 nM | – | CC(C)(C)OC(=O)[C@@H](NC(=O)N[C@H]1CCCCCCCCCC[C@@H](C(=O)C(N)=O)NC(=O)[C@@H]2[C@H]3[C@@H](CN2C1=O)C3(C)C)C(C)(C)C | –
25 | 3 nM | 250 nM | – | CN(C[C@@H](NC(=O)N[C@H]1CCCCCCCCC[C@@H](C(=O)C(N)=O)NC(=O)[C@@H]2C3C(CN2C1=O)C3(C)C)C(C)(C)C)S(C)(=O)=O (single isomer, unassigned) | –
26 | 6 nM | 280 nM | – | C=CCNC(=O)C(=O)[C@@H]1CCCCCCCCC[C@H](NC(=O)N[C@H](C(=O)C2CC2)C2CCCCC2)C(=O)N2C[C@@H]3[C@H]([C@H]2C(=O)N1)C3(C)C | Activity (Rattus norvegicus): Not Active
27 | 36 nM | 400 nM | – | CC1(NC(=O)N[C@H]2CCCCCCCCCC[C@@H](C(=O)C(N)=O)NC(=O)[C@@H]3C4C(CN3C2=O)C4(C)C)CCCCC1 (single isomer, unassigned) | –
28 | 11 nM | 180 nM | – | CC1(C)C2CN3C(=O)[C@@H](NC(=O)N[C@H](C(=O)C4CC4)C4CCCCC4)CCCCCCCCC[C@@H](C(=O)C(N)=O)NC(=O)[C@@H]3C21 (single isomer, unassigned) | –
29 | 20 nM | 480 nM | – | C=CCNC(=O)C(=O)[C@@H]1CCCCCCCCC[C@H](NC(=O)N[C@H](C(=O)C2CC2)C(C)C)C(=O)N2CC3C([C@H]2C(=O)N1)C3(C)C (single isomer, unassigned) | Activity (Rattus norvegicus): Not Active
30 | 59 nM | 900 nM | – | CC(C)(C)OC(=O)N[C@H]1CCCCCCCCCC[C@@H](C(=O)C(N)=O)NC(=O)[C@@H]2C3C(CN2C1=O)C3(C)C (single isomer, unassigned) | –
